How the values were obtained:
Type in all cases: ADME, organism-based
[1] = Plasma clearance in Lewis rat at 1 mg/kg, iv; design: dose 1 mg/kg, route intravenous
How it was run: (§1)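 Male Lewis rats were given a single intravenous 1 mg/kg or oral 3 mg/kg dose. Plasma levels were measured by LC-MS/MS on a 5 min formic acid water/acetonitrile gradient. Clearance, steady-state volume, terminal half-life and oral bioavailability were derived from the concentration-time profiles.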

[2] = Volume of distribution at steady state in Lewis rat at 1 mg/kg, iv; design: dose 1 mg/kg, route intravenous; details: in vivo, read-out: Vdss; how it was run: as §1
[3] = Half life in Lewis rat at 1 mg/kg, iv; design: dose 1 mg/kg, route intravenous; details: in vivo; how it was run: as §1
[4] = Oral bioavailability in Lewis rat at 3 mg/kg; details: in vivo; how it was run: as §1

clearance [1]: < 10 mL/min/kg
Vd [2]: 2 L/kg
half-life [3]: 9 h
bioavailability [4]: 50%
SMILES: Cc1nnc(-c2ccc(C)c(-c3ccc(C(=O)NCC4CC4)cc3)c2)o1

Reference: ChEMBL document CHEMBL1143258, “Biphenyl amide p38 kinase inhibitors 2: Optimisation and SAR” (Bioorg Med Chem Lett, 2008)
